Source: ChEMBL document CHEMBL4699498 (J Med Chem, 2020)
Calls of active or inactive are those of the source. The rule behind the calls is not given here.

Assays:
[1] = Acute toxicity in Balb/c mouse assessed as weight loss at 25 to 50 mg/kg, ip administered 5 times a week for 3 weeks; type: organism-based; conditions: in vivo, 504 h, dose 25-50 mg/kg
How it was run: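 Male BALB/c nude mice (5–6 weeks) received 5×10^6 Capan-1 cells s.c. in the right armpit. At a mean tumour volume of about 150 mm³, mice were randomised by tumour volume and body weight, 6 per group. Dosing was i.p. in 5% DMSO/20% PEG400/10% Cremophor EL/65% saline, once daily five times per week for 3 weeks. Body weight was measured 2–3 times weekly.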

[2] = system: LNCaP; experiment: Antiproliferation activity against human LNCAP assessed as cell growth inhibition incubated for 7 days by CCK-8 assay; type: functional, cell-based; conditions: time 7.0 day
How it was run: (§1)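 Cells were sub-cultured at least twice and seeded for 24 h before dosing. Compounds came from 10 mM DMSO stocks, given as 10 points of 3-fold serial dilution starting at 10-20 μM. Incubation was about 7 days (Capan-1 13 days) at 37 °C, 5% CO2. Read-out was CCK-8 absorbance at 450 nm, as % growth versus DMSO wells (duplicate wells). IC50 was fitted by nonlinear regression; three independent experiments.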

[3] = system: MDA-MB-231; experiment: Antiproliferation activity against human MDA-MB-231 assessed as cell growth inhibition incubated for 7 days by CCK-8 assay; type: functional, cell-based; conditions: time 7.0 day; how it was run: as §1
[4] = biological target: T1, Protein cereblon/Poly [ADP-ribose] polymerase 1 (Homo sapiens, UniProt P09874+Q96SW2); experiment: Protac activity at CRBN/PARP1 in human MDA-MB-468 cells assessed as induction of PARP1 degradation measured after 24 hrs by Western blot analysis; type: cell-based
How it was run: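 Concentration-response over a wide range, 24 h exposure; PARP1 quantified by western blot and normalized to β-tubulin density; DC50 derived from two biologically independent experiments.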
Target sequence in this assay (P09874 whole entry): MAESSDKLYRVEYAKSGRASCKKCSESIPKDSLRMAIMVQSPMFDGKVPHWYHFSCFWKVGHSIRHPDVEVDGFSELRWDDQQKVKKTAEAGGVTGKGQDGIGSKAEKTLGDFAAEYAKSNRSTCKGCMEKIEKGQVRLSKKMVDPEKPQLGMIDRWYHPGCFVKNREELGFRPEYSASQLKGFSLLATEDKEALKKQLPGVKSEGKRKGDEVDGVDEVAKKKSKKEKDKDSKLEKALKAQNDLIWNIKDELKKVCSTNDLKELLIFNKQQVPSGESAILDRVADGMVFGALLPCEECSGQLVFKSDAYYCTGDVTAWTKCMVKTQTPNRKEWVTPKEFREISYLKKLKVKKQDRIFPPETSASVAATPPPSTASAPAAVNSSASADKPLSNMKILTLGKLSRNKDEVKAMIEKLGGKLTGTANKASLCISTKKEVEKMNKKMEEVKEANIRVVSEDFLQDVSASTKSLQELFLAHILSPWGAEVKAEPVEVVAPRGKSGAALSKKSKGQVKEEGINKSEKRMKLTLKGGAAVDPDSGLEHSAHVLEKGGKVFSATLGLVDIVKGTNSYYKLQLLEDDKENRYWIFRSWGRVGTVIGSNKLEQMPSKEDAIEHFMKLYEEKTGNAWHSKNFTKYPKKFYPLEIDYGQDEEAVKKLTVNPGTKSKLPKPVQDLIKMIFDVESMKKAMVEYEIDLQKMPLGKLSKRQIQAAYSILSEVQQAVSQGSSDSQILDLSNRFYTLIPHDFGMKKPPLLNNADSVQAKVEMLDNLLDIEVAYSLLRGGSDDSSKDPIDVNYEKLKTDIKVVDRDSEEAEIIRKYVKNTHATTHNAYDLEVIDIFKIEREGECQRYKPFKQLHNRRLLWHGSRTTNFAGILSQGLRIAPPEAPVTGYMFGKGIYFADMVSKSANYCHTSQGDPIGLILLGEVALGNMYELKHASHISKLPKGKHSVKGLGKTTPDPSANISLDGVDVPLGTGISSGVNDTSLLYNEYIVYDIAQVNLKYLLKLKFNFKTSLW
Target sequence in this assay (Q96SW2 whole entry): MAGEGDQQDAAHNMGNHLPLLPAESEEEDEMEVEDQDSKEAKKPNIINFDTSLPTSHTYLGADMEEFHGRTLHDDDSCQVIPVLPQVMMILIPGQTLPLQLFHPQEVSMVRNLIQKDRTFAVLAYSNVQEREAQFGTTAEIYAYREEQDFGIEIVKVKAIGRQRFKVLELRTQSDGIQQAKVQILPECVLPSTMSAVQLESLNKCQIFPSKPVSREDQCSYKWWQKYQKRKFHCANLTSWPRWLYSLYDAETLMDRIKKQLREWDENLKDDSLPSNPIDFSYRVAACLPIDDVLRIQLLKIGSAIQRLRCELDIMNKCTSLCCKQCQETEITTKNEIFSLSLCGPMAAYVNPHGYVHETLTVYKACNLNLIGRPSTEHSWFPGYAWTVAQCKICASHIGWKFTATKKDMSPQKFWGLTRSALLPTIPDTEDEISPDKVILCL

[5] = biological target: T1, Protein cereblon/Poly [ADP-ribose] polymerase 1; experiment: Protac activity at CRBN/PARP1 in human CAPAN-1 cells assessed as induction of PARP1 degradation at 100 nM incubated for 24 hrs by Western blot analysis relative to control; type: cell-based
How it was run: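 Capan-1 cells were treated 24 h (1-1000 nM, or a wider dose range for DC50). Lysis was in RIPA buffer with protease inhibitors, and 20-30 μg protein was blotted. PARP1 was normalized to β-tubulin and to DMSO control, quantified by densitometry. DC50 came from two independent experiments.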
Target sequence in this assay (P09874 2-1014 limits assumed): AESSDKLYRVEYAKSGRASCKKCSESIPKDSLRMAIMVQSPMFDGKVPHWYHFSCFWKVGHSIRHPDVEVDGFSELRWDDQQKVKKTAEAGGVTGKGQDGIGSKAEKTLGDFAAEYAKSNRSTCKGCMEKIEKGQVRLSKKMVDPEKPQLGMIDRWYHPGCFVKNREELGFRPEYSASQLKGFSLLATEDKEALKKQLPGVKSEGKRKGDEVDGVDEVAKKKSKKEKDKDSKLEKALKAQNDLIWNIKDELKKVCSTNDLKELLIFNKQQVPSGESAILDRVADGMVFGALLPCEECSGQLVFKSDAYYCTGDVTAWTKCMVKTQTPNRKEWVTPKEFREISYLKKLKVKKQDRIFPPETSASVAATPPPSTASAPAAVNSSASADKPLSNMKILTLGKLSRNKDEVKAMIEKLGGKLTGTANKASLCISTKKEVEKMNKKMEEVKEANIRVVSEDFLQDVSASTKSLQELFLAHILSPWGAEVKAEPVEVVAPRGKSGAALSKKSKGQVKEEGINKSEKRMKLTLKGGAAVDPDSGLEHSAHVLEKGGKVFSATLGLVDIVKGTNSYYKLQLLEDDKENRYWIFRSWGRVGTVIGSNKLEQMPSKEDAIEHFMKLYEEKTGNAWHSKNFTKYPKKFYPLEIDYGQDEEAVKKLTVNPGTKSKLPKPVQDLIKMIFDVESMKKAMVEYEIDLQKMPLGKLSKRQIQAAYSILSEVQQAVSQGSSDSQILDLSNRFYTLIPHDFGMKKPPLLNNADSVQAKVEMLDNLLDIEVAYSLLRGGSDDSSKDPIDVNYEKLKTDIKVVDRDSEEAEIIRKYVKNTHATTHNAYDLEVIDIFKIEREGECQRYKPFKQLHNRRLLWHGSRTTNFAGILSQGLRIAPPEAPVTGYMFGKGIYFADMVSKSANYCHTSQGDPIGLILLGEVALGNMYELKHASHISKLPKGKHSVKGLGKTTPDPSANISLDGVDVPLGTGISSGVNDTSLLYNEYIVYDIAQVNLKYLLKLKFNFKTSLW
Target sequence in this assay (Q96SW2 whole entry partner): as the sequence (Q96SW2 whole entry) above

[6] = biological target: T1, Protein cereblon/Poly [ADP-ribose] polymerase 1; experiment: Protac activity at CRBN/PARP1 in human MDA-MB-468 cells assessed as induction of PARP1 degradation at 30 nM incubated for 1 to 24 hrs by Western blot analysis; type: cell-based; conditions: time hrs 1-24
Target sequence in this assay (P09874 2-1014 limits assumed): as the sequence (P09874 2-1014 limits assumed) above
Target sequence in this assay (Q96SW2 whole entry partner): as the sequence (Q96SW2 whole entry) above

[7] = biological target: T1, Protein cereblon/Poly [ADP-ribose] polymerase 1; experiment: Protac activity at CRBN/PARP1 in human SW-620 cells assessed as induction of PARP1 degradation at 30 nM measured within 1 hr by Western blot analysis; type: cell-based; conditions: time hrs <=1
How it was run: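 Time course at 30 nM in MDA-MB-436 or SW620 cells; PARP1 immunoblotted at successive time points, β-tubulin as loading control.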
Target sequence in this assay (P09874 2-1014 limits assumed): as the sequence (P09874 2-1014 limits assumed) above
Target sequence in this assay (Q96SW2 whole entry partner): as the sequence (Q96SW2 whole entry) above

[8] = Acute toxicity in Balb/c mouse xenografted with Capan1 cells assessed as lethality at 25 to 50 mg/kg, ip qd administered for 5 days in presence of cisplatin; type: organism-based; conditions: in vivo, 120 h, dose 25-50 mg/kg, time 5 day
How it was run: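 Male BALB/c nude mice (5–6 weeks) carried s.c. Capan-1 xenografts (5×10^6 cells, right armpit) and were randomised at about 150 mm³, 6 per group. The agent was given once daily on days 0–4, by oral gavage or i.p., in DMSO/PEG400/Cremophor EL/saline vehicle. Cisplatin 6 mg/kg in saline was given i.p. on day 2, 45 min after the agent. Body weight was recorded 2–3 times weekly.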

[9] = system: CWR22R; experiment: Antiproliferation activity against human 22Rv1 assessed as cell growth inhibition incubated for 7 days by CCK-8 assay; type: functional, cell-based; conditions: time 7.0 day; how it was run: as §1

O=C(CCCCCCCCCCC(=O)N1CCN(C(=O)c2cc(Cc3n[nH]c(=O)c4ccccc34)ccc2F)CC1)NCCNc1cccc2c1C(=O)N(C1CCC(=O)NC1=O)C2=O (centres undefined)
Activity [1]: Non-Toxic | Activity [2]: Active | Activity [3]: Active | DC50 [4]: 0.263 nM | Activity [5]: 100% | Activity [6]: Active | Activity [7]: Active | Activity [8]: Non-Toxic | Activity [9]: Active
